Test results taken from ChEMBL document CHEMBL1136803, “Azasterols as inhibitors of sterol 24-methyltransferase in Leishmania species and Trypanosoma cruzi” (J Med Chem, 2003).
Where “and” joins values, the source holds several entries; their conditions need not be identical. Identical values can stand only once.

Tests used:
[1] = Evaluated for its toxicity against KB cells; format: cell-based; conditions: Homo sapiens
Procedure, shortened: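 KB cells seeded at 4 × 10⁴/mL in RPMI 1640 + 10% HIFCS, 24 h at 37 °C, 5% CO₂, then exposed to 300, 30, 3 and 0.3 μg/mL in triplicate for 72 h; podophyllotoxin positive control. AlamarBlue added for 2–4 h, fluorescence at EX/EM 530/585 nm; ED₅₀ relative to blanks and untreated controls.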

Leishmania amazonensis [2] = experiment: (§1) Effect of compound on free sterol compositions of leishmania mexicana amazonensis promastigotes at a concentration of 0.1 uM; format: functional
Procedure, shortened: (§2)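 L. mexicana amazonensis promastigotes grown in LIT medium with lactalbumin and 10% fetal calf serum at 26 °C without agitation; cultures started at 2 × 10⁶ cells/mL, drug added at 0.5–1 × 10⁷ cells/mL. Total lipids extracted, split into neutral and polar fractions by silicic acid chromatography, sterols analysed by gas-liquid chromatography; read-out is % 24-alkylated vs 24-nonalkylated sterols.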

[3] = In vitro inhibitory concentration against Trypanosoma cruzi intracellular amastigotes; format: functional, cell-based
Leishmania donovani = experiment: In vitro inhibitory concentration against Leishmania donovani intracellular amastigotes; format: functional, organism-based
Procedure, shortened: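 CD1 mouse starch-induced peritoneal macrophages in RPMI1640 + 10% HIFCS, 37 °C, 5% CO₂, infected with hamster-spleen L. donovani MHOM/ET/67/L82 amastigotes (5:1); after 24 h drug exposure for 5 days, overlay replaced day 3, top concentration 30 μg/mL, quadruplicates. Methanol-fixed, Giemsa-stained, scored microscopically; ED₅₀ by curve fitting; Pentostam positive control.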

Leishmania amazonensis [4] = experiment: In vitro inhibitory concentration against Leishmania amazonensis intracellular amastigotes; format: functional, organism-based
Procedure, shortened: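 Swiss mouse peritoneal macrophages adhered 24 h at 37 °C, 5% CO₂, infected with stationary-phase L. amazonensis promastigotes (1:10) at 35 °C for 2 h, washed, held 24 h drug-free, then exposed to compound for 96 h. Bouin-fixed, Giemsa-stained; percentage of infected cells scored, IC₅₀ from hyperbolic inhibition function I = Imax·C/(IC₅₀+C).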

Leishmania amazonensis [5] = experiment: as §1; format: functional; procedure, shortened: as §2; remark: listed apart in the source
[6] = In vitro inhibitory concentration against Trypanosoma cruzi epimastigotes; format: functional
Procedure, shortened: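 T. cruzi Y strain epimastigotes in liver infusion tryptose medium with 10% fetal bovine serum at 28 °C; exponential-phase parasites incubated with compound 96 h, counted by Neubauer hemocytometer. IC₅₀ from I = Imax·C/(IC₅₀+C), Imax 100%.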

Leishmania amazonensis [7] = experiment: In vitro inhibitory concentration against Leishmania amazonensis promastigotes; format: functional, organism-based
Procedure, shortened: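 L. amazonensis MHOM/BR/75/Josefa promastigotes (mouse-passaged) in Warren's medium with 10% fetal bovine serum at 25 °C; exponential-phase cells incubated with compound 96 h, counted by Neubauer hemocytometer. IC₅₀ from I = Imax·C/(IC₅₀+C), Imax 100%.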

Leishmania amazonensis [8] = experiment: Effect of compound on free sterol composition of leishmania mexicana amazonensis promastigotes at a concentration of 0 uM,; format: functional; procedure, shortened: as §2
Leishmania amazonensis [9] = experiment: Effect of compound on free sterol compositions of leishmania mexicana amazonensis promastigotes at a concentration of 1.0 uM; format: functional; procedure, shortened: as §2
Leishmania amazonensis [10] = experiment: Effect on free sterol compositions of leishmania mexicana amazonensis promastigotes at a concentration of 0.1 uM; format: functional; procedure, shortened: as §2
Leishmania amazonensis [11] = experiment: Effect of compound on free sterol compositions of leishmania mexicana amazonensis promastigotes at a concentration of 0.01 uM; format: functional; procedure, shortened: as §2

Question: Which results are given for `CC(O)(C1CCCCN1)[C@H]1CC[C@H]2[C@@H]3CCC4C[C@@H](O[Si](C)(C)C(C)(C)C)CC[C@]4(C)[C@H]3CC[C@]12C` (some centres undefined)?
Answer: IC50 [1]: > 579 µM; Effect (Leishmania amazonensis [2]): <1%; IC50 [3]: 50 µM; IC50 (Leishmania donovani): > 58 µM; IC50 (Leishmania amazonensis [4]): 0.02 µM; Effect (Leishmania amazonensis [5]): 8.5%; IC50 [6]: 0.6 µM; IC50 (Leishmania amazonensis [7]): 1.09 µM

Question: With `CC(O)(C1CCCCN1)[C@H]1CC[C@H]2[C@@H]3CCC4C[C@@H](O)CC[C@]4(C)[C@H]3CC[C@]12C` (some centres undefined) as the molecule, how does the IC50 [1] read?
Answer: 11.9 µM

Question: And the Effect (Leishmania amazonensis [8])?
Answer: 9.8%

Question: What about the Effect (Leishmania amazonensis [2]) of the same molecule?
Answer: 64.2%

Question: What about the IC50 [3] of the same molecule?
Answer: 7.4 µM

Question: And the IC50 (Leishmania donovani)?
Answer: 8.9 µM

Question: What about the IC50 (Leishmania amazonensis [4]) of the same molecule?
Answer: 0.01 µM

Question: And the Effect (Leishmania amazonensis [5])?
Answer: 11.1%

Question: And the IC50 [6]?
Answer: 0.94 µM

Question: And the IC50 (Leishmania amazonensis [7])?
Answer: 0.1 µM

Question: Which results are given for `CC(O)(c1ccccn1)[C@H]1CC[C@H]2[C@@H]3CCC4C[C@@H](O[Si](C)(C)C(C)(C)C)CC[C@]4(C)[C@H]3CC[C@]12C` (some centres undefined)?
Answer: IC50 [1]: > 586 µM; IC50 [3]: > 59 µM; IC50 (Leishmania donovani): > 59 µM; IC50 (Leishmania amazonensis [4]): 1 µM; IC50 [6]: 0.68 µM; IC50 (Leishmania amazonensis [7]): 1.88 µM

Question: Which results are given for `CCC(=O)N1CCCC(C(C)(O)[C@H]2CC[C@H]3[C@@H]4CCC5C[C@@H](O)CC[C@]5(C)[C@H]4CC[C@]23C)C1` (some centres undefined)?
Answer: IC50 [1]: 336 µM; Effect (Leishmania amazonensis [9]): 49.7%; IC50 [3]: 64.6 µM; IC50 (Leishmania donovani): 37.9 µM; Effect (Leishmania amazonensis [5]): 11.7%

Question: What does the source list for `CCC(=O)N1CCCCC1C(C)(O)[C@H]1CC[C@H]2[C@@H]3CCC4C[C@@H](O)CC[C@]4(C)[C@H]3CC[C@]12C` (some centres undefined)?
Answer: IC50 [1]: 11.1 µM; Effect (Leishmania amazonensis [2]): 4.4%; IC50 [3]: 22.8 µM; IC50 (Leishmania donovani): 23.1 µM; Effect (Leishmania amazonensis [5]): 17.7%

Question: Which results are given for `CC(O)(c1cccnc1)[C@H]1CC[C@H]2[C@@H]3CCC4C[C@@H](O)CC[C@]4(C)[C@H]3CC[C@]12C` (some centres undefined)?
Answer: IC50 [1]: > 755 µM; Effect (Leishmania amazonensis [2]): 41.9%; IC50 [3]: 13.3 µM; Effect (Leishmania amazonensis [10]): 3.1% and 4.1% and 11.1%; IC50 (Leishmania donovani): 23.4 µM; IC50 (Leishmania amazonensis [4]): 3 µM; Effect (Leishmania amazonensis [11]): 4.7%; Effect (Leishmania amazonensis [5]): 12.4%; IC50 [6]: 0.62 µM; IC50 (Leishmania amazonensis [7]): 4.24 µM

Question: What does the source list for `CC(O)(c1ccncc1Cl)[C@H]1CC[C@H]2[C@@H]3CCC4C[C@@H](O[Si](C)(C)C(C)(C)C)CC[C@]4(C)[C@H]3CCC12C` (some centres undefined)?
Answer: IC50 [1]: 234 µM; IC50 [3]: > 55 µM; IC50 (Leishmania donovani): > 55 µM

Question: Which IC50 [1] does the source give for `CC(O)(c1ccncc1)[C@H]1CC[C@H]2[C@@H]3CCC4C[C@@H](O[Si](C)(C)C(C)(C)C)CC[C@]4(C)[C@H]3CC[C@]12C` (some centres undefined) here?
Answer: 574 µM

Question: And the IC50 [3]?
Answer: 6.1 µM

Question: What about the IC50 (Leishmania donovani) of the same molecule?
Answer: 15 µM

Question: What about the IC50 (Leishmania amazonensis [4]) of the same molecule?
Answer: 2 µM

Question: What about the IC50 [6] of the same molecule?
Answer: 0.67 µM

Question: What about the IC50 (Leishmania amazonensis [7]) of the same molecule?
Answer: 3.21 µM

Question: What does the source list for `CCC(=O)N1CCCCC1C(C)(O)[C@H]1CC[C@H]2[C@@H]3CCC4C[C@@H](O[Si](C)(C)C(C)(C)C)CC[C@]4(C)[C@H]3CC[C@]12C` (some centres undefined)?
Answer: IC50 [1]: > 520 µM; IC50 [3]: > 52 µM; IC50 (Leishmania donovani): > 52 µM; IC50 (Leishmania amazonensis [4]): 8 µM; IC50 [6]: 1 µM; IC50 (Leishmania amazonensis [7]): 10.3 µM

Question: Which results are given for `CC(O)(C1CCCNC1)[C@H]1CC[C@H]2[C@@H]3CCC4C[C@@H](O)CC[C@]4(C)[C@H]3CC[C@]12C` (some centres undefined)?
Answer: IC50 [1]: 29.2 µM; Effect (Leishmania amazonensis [2]): 63.7%; IC50 [3]: 18 µM; IC50 (Leishmania donovani): 4.8 µM; Effect (Leishmania amazonensis [5]): 13.1%

Question: Which IC50 [1] does the source give for `CC(O)(c1ccncc1Cl)[C@H]1CC[C@H]2[C@@H]3CCC4C[C@@H](O)CC[C@]4(C)[C@H]3CC[C@]12C` (some centres undefined) here?
Answer: < 0.7 µM

Question: What about the IC50 [3] of the same molecule?
Answer: 50 µM

Question: And the IC50 (Leishmania donovani)?
Answer: > 69 µM

Question: With `CC(O)(c1ccccn1)[C@H]1CC[C@H]2[C@@H]3CCC4C[C@@H](O)CC[C@]4(C)[C@H]3CC[C@]12C` (some centres undefined) as the molecule, how does the IC50 [1] read?
Answer: 11.3 µM

Question: And the Effect (Leishmania amazonensis [2])?
Answer: 1.6%

Question: And the IC50 [3]?
Answer: 32.9 µM

Question: What about the IC50 (Leishmania donovani) of the same molecule?
Answer: 14.6 µM

Question: And the IC50 (Leishmania amazonensis [4])?
Answer: 1 µM

Question: What about the Effect (Leishmania amazonensis [5]) of the same molecule?
Answer: 15.5%

Question: And the IC50 [6]?
Answer: 1.03 µM

Question: And the IC50 (Leishmania amazonensis [7])?
Answer: 1.14 µM

Question: For `CC(O)(c1cccnc1)[C@H]1CC[C@H]2[C@@H]3CCC4C[C@@H](O[Si](C)(C)C(C)(C)C)CC[C@]4(C)[C@H]3CC[C@]12C` (some centres undefined), which IC50 [1] is on record?
Answer: > 586 µM

Question: And the IC50 [3]?
Answer: 51.2 µM

Question: And the Effect (Leishmania amazonensis [10])?
Answer: 6.6%

Question: What about the IC50 (Leishmania donovani) of the same molecule?
Answer: 13.9 µM

Question: What about the IC50 (Leishmania amazonensis [4]) of the same molecule?
Answer: 1.5 µM

Question: What about the IC50 [6] of the same molecule?
Answer: 1.2 µM

Question: What about the IC50 (Leishmania amazonensis [7]) of the same molecule?
Answer: 1.75 µM

Question: Which IC50 [1] does the source give for `CCC(=O)N1CCCC(C(C)(O)[C@H]2CC[C@H]3[C@@H]4CCC5C[C@@H](O[Si](C)(C)C(C)(C)C)CC[C@]5(C)[C@H]4CC[C@]23C)C1` (some centres undefined) here?
Answer: > 520 µM

Question: And the IC50 [3]?
Answer: > 52 µM

Question: And the IC50 (Leishmania donovani)?
Answer: > 52 µM

Question: And the IC50 (Leishmania amazonensis [4])?
Answer: 1 µM

Question: What about the IC50 [6] of the same molecule?
Answer: 0.6 µM

Question: What about the IC50 (Leishmania amazonensis [7]) of the same molecule?
Answer: 1.21 µM

Question: What does the source list for `CC(O)(c1ccncc1)[C@H]1CC[C@H]2[C@@H]3CCC4C[C@@H](O)CC[C@]4(C)[C@H]3CC[C@]12C` (some centres undefined)?
Answer: IC50 [1]: 30.7 µM; IC50 [3]: 35 µM; IC50 (Leishmania donovani): 11.3 µM; IC50 (Leishmania amazonensis [4]): 3 µM; IC50 [6]: 0.68 µM; IC50 (Leishmania amazonensis [7]): 3.41 µM

Question: For `CC(O)(C1CCCNC1)[C@H]1CC[C@H]2[C@@H]3CCC4C[C@@H](O[Si](C)(C)C(C)(C)C)CC[C@]4(C)[C@H]3CC[C@]12C` (some centres undefined), which IC50 [1] is on record?
Answer: 2.5 µM

Question: And the IC50 [3]?
Answer: 42.1 µM

Question: What about the IC50 (Leishmania donovani) of the same molecule?
Answer: 6.4 µM

Question: And the IC50 (Leishmania amazonensis [4])?
Answer: 1 µM

Question: And the IC50 [6]?
Answer: 1.01 µM

Question: What about the IC50 (Leishmania amazonensis [7]) of the same molecule?
Answer: 1.4 µM
